Reference: ChEMBL document CHEMBL1140106, “Blocking estrogen signaling after the hormone: pyrimidine-core inhibitors of estrogen receptor-coactivator binding” (J Med Chem, 2008)

Assays:
Estrogen receptor = biological target: T1, Estrogen receptor (Homo sapiens, UniProt P03372); test: Binding affinity to ERalpha assessed as inhibition of fluorescein-labeled nuclear receptor domain of steroid receptor coactivator 3 by TR-FRET assay
T1 sequence (P03372 whole entry): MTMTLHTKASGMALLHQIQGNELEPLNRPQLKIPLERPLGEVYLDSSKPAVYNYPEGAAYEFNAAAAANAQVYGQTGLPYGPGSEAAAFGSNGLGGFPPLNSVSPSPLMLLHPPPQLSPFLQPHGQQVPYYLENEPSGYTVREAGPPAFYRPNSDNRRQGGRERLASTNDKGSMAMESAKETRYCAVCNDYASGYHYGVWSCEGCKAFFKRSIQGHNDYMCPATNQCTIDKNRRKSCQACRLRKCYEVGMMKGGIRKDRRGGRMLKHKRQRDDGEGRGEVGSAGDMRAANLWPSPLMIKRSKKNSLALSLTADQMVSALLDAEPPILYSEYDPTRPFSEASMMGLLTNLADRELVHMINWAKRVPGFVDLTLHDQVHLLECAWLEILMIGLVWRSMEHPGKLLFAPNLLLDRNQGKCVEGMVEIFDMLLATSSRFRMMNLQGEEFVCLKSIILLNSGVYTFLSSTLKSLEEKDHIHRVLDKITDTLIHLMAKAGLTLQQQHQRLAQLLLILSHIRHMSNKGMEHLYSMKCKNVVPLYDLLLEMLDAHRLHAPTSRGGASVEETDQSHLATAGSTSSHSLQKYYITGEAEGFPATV
How it was run: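 Fluorescein-SRC-3-NRD (50 nM) was then added for 1 h at room temperature in the dark. Buffer: 20 mM Tris pH 7.5, 0.01% NP40, 50 mM NaCl. SRC-1 Box II peptide served as positive control.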

Estrogen receptor beta = Estrogen receptor beta (Homo sapiens, UniProt Q92731); test: Binding affinity to ERbeta assessed as inhibition of fluorescein-labeled nuclear receptor domain of steroid receptor coactivator 3 by TR-FRET assay
Chain of Estrogen receptor beta (Q92731 whole entry, the tested form may be a part): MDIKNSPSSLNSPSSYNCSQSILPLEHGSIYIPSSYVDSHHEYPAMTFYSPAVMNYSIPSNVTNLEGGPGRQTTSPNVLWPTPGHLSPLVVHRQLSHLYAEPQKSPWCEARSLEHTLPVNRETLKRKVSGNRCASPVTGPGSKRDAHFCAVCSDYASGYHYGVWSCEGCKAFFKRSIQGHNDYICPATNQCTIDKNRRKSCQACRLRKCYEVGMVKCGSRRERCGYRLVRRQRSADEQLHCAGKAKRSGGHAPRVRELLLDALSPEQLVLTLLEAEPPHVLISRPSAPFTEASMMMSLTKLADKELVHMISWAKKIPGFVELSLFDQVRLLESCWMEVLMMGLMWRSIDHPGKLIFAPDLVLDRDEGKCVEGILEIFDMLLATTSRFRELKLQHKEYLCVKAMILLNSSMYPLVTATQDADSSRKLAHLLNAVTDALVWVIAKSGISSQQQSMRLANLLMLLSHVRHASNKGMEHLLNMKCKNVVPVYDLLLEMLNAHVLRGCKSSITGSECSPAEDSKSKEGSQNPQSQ

Row | SMILES | Ki (Estrogen receptor) [µM] | Ki (Estrogen receptor beta) [µM]
1 | CC(C)CNc1cc(/C=C/c2ccccc2)nc(N(C)CC(C)C)n1 | > 1000 | > 1000
2 | CC(C)CNc1cc(SCC(C)C)nc(NCC(C)C)n1 | > 1000 | > 1000
3 | CC(C)(C)OC(=O)N(Cc1ccccc1)c1cc(CCc2cccc3ccccc23)nc(NCc2cccc3ccccc23)n1 | > 1000 | > 1000
4 | CC(C)CCc1cc(N(C)CC(C)C)nc(NCC(C)C)n1 | > 1000 | > 1000
5 | CC(C)(C)OC(=O)N(Cc1cccc2ccccc12)c1cc(CCc2cccc3ccccc23)nc(NCc2ccccc2)n1 | > 1000 | > 1000
6 | CC(C)CCc1cc(N(C)CC(C)C)nc(N(C)CC(C)C)n1 | > 1000 | > 1000
7 | CC(C)CNc1cc(NCC(C)C)ncn1 | > 1000 | –
8 | CCc1cc(NCC(C)C)nc(NCC(C)C)n1 | – | > 1000
9 | CC(C)CCc1cc(NCC(C)C)nc(SCC(C)C)n1 | > 1000 | > 1000
10 | CC(C)CCc1cc(CCC(C)C)nc(NCC(C)C)n1 | > 1000 | > 1000
11 | CC(C)CNc1cc(NCC(C)C)nc(CCc2cccc3ccccc23)n1 | > 1000 | > 1000
12 | CC(C)CCc1nc(NCc2ccccc2)cc(NCC(C)C)n1 | > 1000 | > 1000
13 | C(=C\c1cc(/C=C/c2ccccc2)nc(NCc2cccc3ccccc23)n1)/c1ccccc1 | > 1000 | > 1000
14 | CC(C)CN(C)c1cc(/C=C/c2ccccc2)nc(N(C)CC(C)C)n1 | > 1000 | > 1000
15 | CC(C)CNc1cc(CCc2ccccc2)nc(N(C)CC(C)C)n1 | > 1000 | > 1000
16 | CC(C)CNc1cc(CCc2cccc3ccccc23)nc(N(C)CC(C)C)n1 | > 1000 | > 1000
17 | CC(C)CNc1nc(CCc2ccccc2)cc(N(C)CC(C)C)n1 | – | > 1000
18 | CC(C)CNc1nc(CCc2cccc3ccccc23)cc(NCc2ccccc2)n1 | > 1000 | > 1000
19 | c1ccc(CNc2cc(CCc3cccc4ccccc34)nc(NCc3cccc4ccccc34)n2)cc1 | > 1000 | > 1000

Row | SMILES | Ki (Estrogen receptor) [µM] | Ki (Estrogen receptor beta) [µM]
20 | CC(C)CNc1cc(CCc2cccc3ccccc23)nc(NCc2ccccc2)n1 | > 1000 | > 1000
21 | CC(C)CNc1cc(S(=O)(=O)CC(C)C)nc(NCC(C)C)n1 | > 1000 | > 1000
22 | CC(C)CNc1nc(CCc2cccc3ccccc23)cc(NCc2cccc3ccccc23)n1 | > 1000 | > 1000
23 | CC(C)CCc1nc(NCC(C)C)cc(NCC(C)C)n1 | > 1000 | > 1000
24 | CC(C)CNc1cc(OCC(C)C)nc(NCC(C)C)n1 | > 1000 | > 1000
25 | CC(C)CN(C)c1cc(CCc2cccc3ccccc23)nc(N(C)CC(C)C)n1 | > 1000 | > 1000
26 | CC(C)CCc1cc(NCC(C)C)nc(NCc2cccc3ccccc23)n1 | – | > 1000
27 | CC(C)CCc1cc(NCc2cccc3ccccc23)nc(NCC(C)C)n1 | – | > 1000
28 | CC(C)CCc1cc(CCC(C)C)nc(NCc2cccc3ccccc23)n1 | > 1000 | > 1000
29 | CC(C)CNc1cc(CCc2ccccc2)nc(NCc2ccccc2)n1 | – | > 1000
30 | CC(C)CNc1nc(CCc2cccc3ccccc23)cc(N(C)CC(C)C)n1 | – | > 1000
31 | CC(C)CNc1nc(CCc2cccc3ccccc23)cc(N(Cc2cccc3ccccc23)C(=O)OC(C)(C)C)n1 | > 1000 | > 1000
32 | CC(C)CCc1cc(NCC(C)C)nc(S(=O)(=O)CC(C)C)n1 | > 1000 | > 1000
33 | c1ccc(CCc2cc(CCc3ccccc3)nc(NCc3ccccc3)n2)cc1 | > 1000 | > 1000
34 | CC(C)CNc1cc(CCc2cccc3ccccc23)nc(NCc2cccc3ccccc23)n1 | > 1000 | > 1000
35 | CC(C)CN(C)c1cc(CCc2ccccc2)nc(N(C)CC(C)C)n1 | > 1000 | > 1000
36 | c1ccc(CNc2cc(NCc3ccccc3)nc(NCc3ccccc3)n2)cc1 | > 1000 | > 1000
37 | c1ccc(CNc2nc(CCc3cccc4ccccc34)cc(NCc3cccc4ccccc34)n2)cc1 | > 1000 | > 1000
